In brackets after ≈: the same amount, converted by molar mass.
Experiments:
[1] = tested on: E. faecium; assay: Initial antibacterial screen of in silico hits; format: cell-based, Enterococcus faecium; settings: initial screening of in silico hits
[2] = tested on: S. aureus; assay: Initial antibacterial screen of in silico hits; format: cell-based, Staphylococcus aureus; settings: initial screening of in silico hits
[3] = tested on: E. faecium 106 (Van R); assay: MIC by microdilution; format: cell-based; settings: Enterococcus faecium
In short: (§1)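 CLSI broth microdilution in cation-adjusted Mueller Hinton II broth, final inoculum 5 × 10⁵ CFU/mL. Plates incubated at 35 °C and read after 16–20 or 20–24 h depending on species. MIC taken as the lowest concentration with no visible growth. All determinations in triplicate.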

[4] = tested on: S. aureus VRS1; assay: MIC by microdilution; format: cell-based; settings: Staphylococcus aureus, MRSA
In short: (§2)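 S. aureus was tested by CLSI broth microdilution in cation-adjusted Mueller Hinton II broth, final inoculum 5 × 10⁵ CFU/mL, 35 °C, read after 16–20 or 20–24 h; oxacillin was tested with 2% NaCl. MIC was the lowest concentration without visible growth, in triplicate. For ATCC 29213, inocula of 5 × 10⁶ and 5 × 10⁷ CFU/mL were also tested.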

[5] = target: purified recombinant PBP2a (Staphylococcus aureus, UniProt P07944); assay: Continuous spectrophotometric PBP2a inhibition assay with nitrocefin; format: biochemical, MRSA
[6] = Hemolysis assay; format: cell-based, horse; settings: horse, washed red blood cells from horse whole blood
[7] = tested on: S. epidermis ATCC 35547; assay: MIC by microdilution; format: cell-based
In short: as §1

[8] = tested on: S. aureus NRS119; assay: MIC by microdilution; format: cell-based; settings: Staphylococcus aureus
In short: as §2

[9] = tested on: S. hemolyticus ATCC 29970; assay: MIC by microdilution; format: cell-based; settings: Streptococcus pyogenes, ATCC29970
[10] = tested on: E. faecium NCTC 7171; assay: MIC by microdilution; format: cell-based; settings: Enterococcus faecium, NCTC7171
In short: as §1

[11] = tested on: S. aureus NRS120; assay: MIC by microdilution; format: cell-based; settings: Staphylococcus aureus
In short: as §2

[12] = tested on: S. pyogenes ATCC 49399; assay: MIC by microdilution; format: cell-based; settings: Streptococcus pyogenes, ATCC49399
In short: (§3)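 Streptococcal MICs came from CLSI broth microdilution in cation-adjusted Mueller Hinton II broth with 5% lysed horse blood. Final inoculum 5 × 10⁵ CFU/mL, incubation at 35 °C, read after 16–20 or 20–24 h depending on species. MIC was the lowest concentration without visible growth, determined in triplicate.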

[13] = Pharmacokinetics in mice; format: in vivo; settings: for volume of distribution (in words): single 50 mg/kg iv
In short: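 Female ICR mice received a single 50 mg/kg dose, either iv in 10% DMSO/25% Tween-80/65% water or po by gavage (n = 3 per time point). Terminal blood was taken at 2 min–24 h after iv and 0.5–48 h after po, then centrifuged for plasma. Plasma was precipitated with acetonitrile containing internal standard and analysed by C18 UPLC-ESI(+)-MRM against calibration curves in blank mouse plasma.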

[14] = tested on: S. aureus ATCC 29213; assay: MIC by microdilution; format: cell-based; settings: Staphylococcus aureus, ATCC29213
In short: as §2

[15] = tested on: S. aureus NRS100 (COL); assay: MIC by microdilution; format: cell-based; settings: Staphylococcus aureus
In short: as §2

[16] = tested on: E. faecium 119–39A (Van S); assay: MIC by microdilution; format: cell-based; settings: Enterococcus faecium
In short: as §1

[17] = tested on: E. faecalis ATCC 29212; assay: MIC by microdilution; format: cell-based; settings: Enterococcus faecalis, ATCC29212
In short: as §1

[18] = tested on: S. oralis ATCC 9811; assay: MIC by microdilution; format: cell-based; settings: Streptococcus oralis, ATCC9811
In short: as §3

[19] = tested on: S. aureus VRS2; assay: MIC by microdilution; format: cell-based; settings: Staphylococcus aureus, MRSA
In short: as §2

[20] = tested on: E. faecalis 201 (Van S); assay: MIC by microdilution; format: cell-based; settings: Enterococcus faecalis
In short: as §1

[21] = tested on: S. aureus ATCC 27660; assay: MIC by microdilution; format: cell-based; settings: Staphylococcus aureus, ATCC27660
In short: as §2

[22] = tested on: peptidoglycan synthesis of S. aureus; assay: Macromolecular synthesis assay, D-[2,3-3H]-alanine incorporation; format: cell-based, Staphylococcus aureus; settings: S. aureus ATCC 29213, logarithmic phase; 0.25 and 0.5 μg/mL
In short: (§4)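 Mid-exponential S. aureus ATCC 29213 in brain heart infusion was labelled with 1 μCi/mL ³H-precursor for 10 min at 37 °C before test compound addition (0.25, 0.5 μg/mL). Controls: ciprofloxacin (thymidine), rifampicin (uridine), tetracycline (leucine), fosfomycin (alanine). Samples every 20 min up to 2 h, precipitated in 20% cold TCA, filtered, scintillation-counted. Triplicates, repeated at least twice; % inhibition versus control.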

[23] = tested on: T7 polymerase transcription of the dacB gene encoding E. coli PBP4; assay: In vitro transcription assay; format: biochemical; settings: 0.5, 5, 50 and 160 μg/mL, 2 h at 37 °C
In short: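 Template was pET24a carrying E. coli K12 dacB without the 90-bp signal-peptide region, linearized with XhoI, 2 μL at 0.5 μg/μL per reaction. Run with a T7 transcription kit, test compound or negative control, then iced. DNaseI (37 °C, 15 min) and EDTA with 65 °C for 10 min followed. Transcripts diluted 30-fold and run on a 1% denaturing formaldehyde gel in MOPS pH 7.0.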

[24] = tested on: DNA synthesis (replication) of S. aureus; assay: Macromolecular synthesis assay, [methyl-3H]-thymidine incorporation; format: cell-based, Staphylococcus aureus; settings: S. aureus ATCC 29213, logarithmic phase; 0.25 and 0.5 μg/mL
In short: as §4

[25] = tested on: RNA synthesis (transcription) of S. aureus; assay: Macromolecular synthesis assay, [5-3H]-uridine incorporation; format: cell-based, Staphylococcus aureus; settings: S. aureus ATCC 29213, logarithmic phase; 0.25 and 0.5 μg/mL
In short: as §4

[26] = tested on: S. aureus ATCC 27660 (MRSA); assay: Mouse peritonitis infection model; format: in vivo, Staphylococcus aureus; settings: mice, antibiotic 3 vs 4
In short: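 Female ICR mice (6–8 weeks, 17–20 g) were infected intraperitoneally with 0.5 mL MRSA ATCC 27660 at 5 × 10⁷ CFU/mL in 5% mucin. The inoculum was grown in brain heart infusion and adjusted to OD540 0.5. A single oral gavage dose was given 1 h post-infection (n = 6/group), with linezolid 10 mg/kg as positive control. Survival was monitored over 2 days.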

[27] = tested on: protein synthesis (translation) of S. aureus; assay: Macromolecular synthesis assay, L-[4,5-3H]-leucine incorporation; format: cell-based, Staphylococcus aureus; settings: S. aureus ATCC 29213, logarithmic phase; 0.25 and 0.5 μg/mL
In short: as §4

[28] = tested on: E. coli S30 extract coupled transcription and translation system; assay: In vitro transcription/translation assay; format: biochemical; settings: concentrations of up to 160 μg/mL (80-fold above the MIC)
In short: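 The coupled system used the E. coli S30 extract (circular DNA) with a pUC19 lacZ template. Test compound was added at 0.5, 5, 50 and 160 μg/mL alongside a negative control. Reactions ran 2 h at 37 °C and were stopped on ice for 5 min. β-Galactosidase was quantified by o-nitrophenyl-β-D-galactoside hydrolysis, read at 420 nm against a standard curve.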

[29] = ICR, mouse, plasma, iv, 50 mg/kg
[30] = female, ICR, mouse, plasma, po, 50 mg/kg

purified recombinant PBP2a, sequence (P07944 whole entry): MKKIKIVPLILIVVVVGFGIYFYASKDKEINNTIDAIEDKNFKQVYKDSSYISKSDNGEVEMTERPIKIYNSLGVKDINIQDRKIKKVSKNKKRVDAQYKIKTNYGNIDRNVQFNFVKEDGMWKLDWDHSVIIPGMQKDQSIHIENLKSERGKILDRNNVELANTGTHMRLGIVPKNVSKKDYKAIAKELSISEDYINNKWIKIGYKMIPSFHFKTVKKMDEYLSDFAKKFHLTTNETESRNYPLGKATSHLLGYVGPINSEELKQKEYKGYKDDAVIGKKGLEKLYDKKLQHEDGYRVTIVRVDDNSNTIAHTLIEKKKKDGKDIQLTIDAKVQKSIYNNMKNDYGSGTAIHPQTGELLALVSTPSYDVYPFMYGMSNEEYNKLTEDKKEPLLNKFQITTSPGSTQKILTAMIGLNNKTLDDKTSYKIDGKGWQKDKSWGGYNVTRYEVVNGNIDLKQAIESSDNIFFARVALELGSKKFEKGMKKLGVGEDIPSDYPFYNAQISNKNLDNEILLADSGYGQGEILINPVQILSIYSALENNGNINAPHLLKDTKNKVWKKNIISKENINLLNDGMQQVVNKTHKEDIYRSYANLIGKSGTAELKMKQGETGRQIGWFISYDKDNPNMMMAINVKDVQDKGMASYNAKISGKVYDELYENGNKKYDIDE

SMILES | MIC [3] [µg/mL] | MIC [4] [µg/mL] | IC50 [5] [µM] | hemolysis at 1 h, 64 μg/mL [6] [%] | MIC [7] [µg/mL] | MIC [8] [µg/mL] | MIC [9] [µg/mL] | MIC [10] [µg/mL] | MIC [11] [µg/mL] | MIC [12] [µg/mL] | AUC(0-inf) [13, 29] [ng·h/mL] | Vd [13, 29] [L/kg] | volume of distribution (in words) ([13]; mice) | MIC [14] [µg/mL] | MIC [15] [µg/mL] | MIC [16] [µg/mL] | MIC [17] [µg/mL] | MIC [18] [µg/mL] | MIC [19] [µg/mL] | MIC [20] [µg/mL] | further results
Fc1ccc(-c2nc(-c3ccc(Oc4ccc(C(F)(F)F)cc4)cc3)no2)cc1 [Compound 1, 5-(4-Fluorophenyl)-3-(4-(4-(trifluoromethyl)phenoxy)phenyl)-1,2,4-oxadiazole] |  |  |  |  |  |  |  |  |  |  |  |  |  |  |  |  |  |  |  |  | MIC (in words) [1]: poor but reproducible MIC; MIC (in words) [2]: poor but reproducible MIC
Oc1ccc(-c2nc(-c3ccc(Oc4ccccc4)cc3)no2)cc1 [Compound 2, 4-(3-(4-Phenoxyphenyl)-1,2,4-oxadiazol-5-yl)phenol] | 2 (≈ 6.05 µM) | 2 (≈ 6.05 µM) | 12.1 | 3 | 2 (≈ 6.05 µM) | 2 (≈ 6.05 µM) | 2 (≈ 6.05 µM) | 1 (≈ 3.03 µM) | 2 (≈ 6.05 µM) | 32 (≈ 96.9 µM) | 23000 | 0.86 | large volume of distribution | 2 (≈ 6.05 µM) | 2 (≈ 6.05 µM) | 1 (≈ 3.03 µM) | 2 (≈ 6.05 µM) | 32 (≈ 96.9 µM) | 2 (≈ 6.05 µM) | 2 (≈ 6.05 µM) | clearance [13, 29]: 36.2 mL/min/kg; MIC [21]: 2 µg/mL (≈ 6.05 µM)
Oc1ccc(-c2nc(-c3ccc(Oc4ccc(C(F)(F)F)cc4)cc3)no2)cc1 [Compound 3, 4-(3-(4-(4-(Trifluoromethyl)phenoxy)phenyl)-1,2,4-oxadiazol-5-yl)phenol] | 2 (≈ 5.02 µM) | 2 (≈ 5.02 µM) | 20.1 | 3 | 2 (≈ 5.02 µM) | 2 (≈ 5.02 µM) | 2 (≈ 5.02 µM) | 2 (≈ 5.02 µM) | 2 (≈ 5.02 µM) | > 32 | 44200 | 0.37 | moderate volume of distribution | 2 (≈ 5.02 µM) | 2 (≈ 5.02 µM) | 1 (≈ 2.51 µM) | 2 (≈ 5.02 µM) | 32 (≈ 80.3 µM) | 2 (≈ 5.02 µM) | 2 (≈ 5.02 µM) | inhibition of peptidoglycan synthesis [22]: inhibited peptidoglycan synthesis; effect on dacB mRNA band intensities [23]: no effect; inhibition of replication (DNA synthesis) [24]: did not inhibit; inhibition of transcription [25]: did not inhibit; AUC(0-inf) [13, 30]: 43700 ng·h/mL; Cmax [13, 30]: 2500 ng/mL; Tmax [13, 30]: 2 h; higher systemic exposure relative to comparator compound ([13]; mice, 50 mg/kg iv, compound 3 vs compound 2, compound 4 vs compound 3): 2 fold; efficacy following po dosing (comparison) [26]: superior efficacy; inhibition of translation [27]: did not inhibit; effect on β-galactosidase formation [28]: no effect; MIC [21]: 2 µg/mL (≈ 5.02 µM)

Reference: paper PMC3985699 (Journal of the American Chemical Society, 2014)
